Reference: ChEMBL document CHEMBL1165965, “Synthesis and structure-activity relationships of 1,2,3,4-tetrahydropyrido[2,3-b]pyrazines as potent and selective inhibitors of the anaplastic lymphoma kinase” (Bioorg Med Chem, 2010)

Experiments:
[1] = system: T1, Receptor-type tyrosine-protein kinase FLT3 (Homo sapiens), P36888 [K663Q]; assay: Inhibition of FLT3 K663Q mutant at 1 uM
T1 sequence (whole entry): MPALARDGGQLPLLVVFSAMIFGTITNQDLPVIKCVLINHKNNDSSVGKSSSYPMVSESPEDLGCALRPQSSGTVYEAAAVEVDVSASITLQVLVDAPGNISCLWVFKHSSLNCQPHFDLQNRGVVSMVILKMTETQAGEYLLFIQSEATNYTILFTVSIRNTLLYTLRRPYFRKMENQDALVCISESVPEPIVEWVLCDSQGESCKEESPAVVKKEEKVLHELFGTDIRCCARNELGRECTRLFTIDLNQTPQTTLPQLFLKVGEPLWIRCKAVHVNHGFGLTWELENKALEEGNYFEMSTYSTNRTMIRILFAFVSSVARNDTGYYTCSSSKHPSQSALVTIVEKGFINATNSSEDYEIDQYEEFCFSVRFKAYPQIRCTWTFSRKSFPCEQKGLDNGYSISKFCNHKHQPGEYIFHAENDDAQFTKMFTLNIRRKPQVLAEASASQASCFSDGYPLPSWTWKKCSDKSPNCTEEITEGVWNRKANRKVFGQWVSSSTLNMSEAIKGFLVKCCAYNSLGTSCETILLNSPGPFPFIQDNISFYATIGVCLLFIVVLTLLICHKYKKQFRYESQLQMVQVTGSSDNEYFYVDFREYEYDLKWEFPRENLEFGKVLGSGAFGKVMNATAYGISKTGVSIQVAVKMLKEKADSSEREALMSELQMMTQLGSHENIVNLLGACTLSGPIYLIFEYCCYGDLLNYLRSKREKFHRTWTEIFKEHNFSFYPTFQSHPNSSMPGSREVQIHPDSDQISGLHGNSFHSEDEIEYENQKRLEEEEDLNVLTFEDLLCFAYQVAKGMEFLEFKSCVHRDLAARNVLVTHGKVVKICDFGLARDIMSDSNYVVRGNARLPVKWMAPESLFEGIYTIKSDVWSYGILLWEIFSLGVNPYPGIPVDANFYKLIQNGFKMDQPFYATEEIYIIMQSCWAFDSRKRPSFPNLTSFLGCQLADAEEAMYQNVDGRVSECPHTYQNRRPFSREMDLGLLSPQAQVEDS

[2] = target: T2, Activin receptor type-1 (Homo sapiens) (UniProt Q04771); assay: Inhibition of ACVR1 at 1 uM
T2 sequence (whole entry): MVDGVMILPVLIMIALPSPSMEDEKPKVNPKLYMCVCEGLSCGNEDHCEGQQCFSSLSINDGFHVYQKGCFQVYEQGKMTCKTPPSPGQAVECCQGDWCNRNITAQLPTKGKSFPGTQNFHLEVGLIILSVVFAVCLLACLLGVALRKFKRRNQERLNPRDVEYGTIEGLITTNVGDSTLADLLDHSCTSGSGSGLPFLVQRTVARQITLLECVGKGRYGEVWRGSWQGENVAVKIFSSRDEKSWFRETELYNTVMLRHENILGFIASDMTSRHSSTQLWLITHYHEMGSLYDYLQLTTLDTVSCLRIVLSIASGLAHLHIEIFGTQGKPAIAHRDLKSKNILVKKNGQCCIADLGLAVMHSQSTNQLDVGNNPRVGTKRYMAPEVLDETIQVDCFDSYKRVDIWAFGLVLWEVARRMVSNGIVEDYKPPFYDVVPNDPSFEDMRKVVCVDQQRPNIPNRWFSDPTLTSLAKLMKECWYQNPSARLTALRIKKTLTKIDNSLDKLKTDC
In short: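 Ambit KINOMEscan screen at a single concentration across a 250–400 kinase panel, recorded as percent inhibition. Selectivity was expressed as S(90), the fraction of kinases inhibited >90%.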

[3] = target: Phosphatidylinositol 4,5-bisphosphate 3-kinase catalytic subunit beta isoform (Homo sapiens) (UniProt P42338); assay: Inhibition of PIK3CB at 1 uM
[4] = target: T3, Inhibitor of nuclear factor kappa-B kinase subunit alpha (Homo sapiens) (UniProt O15111); assay: Inhibition of IKK-alpha at 1 uM
T3 sequence (whole entry): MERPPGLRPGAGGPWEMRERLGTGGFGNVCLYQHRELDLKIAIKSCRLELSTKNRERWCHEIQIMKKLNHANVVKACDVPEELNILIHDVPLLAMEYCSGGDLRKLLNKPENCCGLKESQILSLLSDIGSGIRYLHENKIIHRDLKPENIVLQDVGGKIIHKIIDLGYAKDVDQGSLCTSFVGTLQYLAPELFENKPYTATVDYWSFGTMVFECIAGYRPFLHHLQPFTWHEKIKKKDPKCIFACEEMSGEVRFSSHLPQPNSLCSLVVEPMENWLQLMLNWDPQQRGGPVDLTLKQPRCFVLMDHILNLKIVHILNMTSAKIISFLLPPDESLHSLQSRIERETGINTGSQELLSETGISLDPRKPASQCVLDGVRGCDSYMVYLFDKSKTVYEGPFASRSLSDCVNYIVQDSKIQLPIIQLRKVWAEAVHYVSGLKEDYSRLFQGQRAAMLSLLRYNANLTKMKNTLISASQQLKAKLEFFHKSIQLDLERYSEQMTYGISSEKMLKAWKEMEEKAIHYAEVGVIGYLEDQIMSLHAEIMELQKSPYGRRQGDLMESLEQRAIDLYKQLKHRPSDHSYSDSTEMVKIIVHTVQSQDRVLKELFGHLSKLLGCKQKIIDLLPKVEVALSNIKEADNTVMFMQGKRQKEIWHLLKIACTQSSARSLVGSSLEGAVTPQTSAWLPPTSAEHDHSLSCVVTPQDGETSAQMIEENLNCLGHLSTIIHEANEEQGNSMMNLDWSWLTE

[5] = target: Interferon-induced, double-stranded RNA-activated protein kinase (Homo sapiens) (UniProt P19525); assay: Inhibition of PRKR at 1 uM
[6] = target: Focal adhesion kinase 1 (Homo sapiens) (UniProt Q05397); assay: Inhibition of FAK at 1 uM
In short: (§1)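 Single-concentration screen using Ambit Bioscience KINOMEscan technology across a panel of 250–400 kinases. Per-kinase inhibition from this screen was summarized as S(90), the fraction of kinases inhibited by more than 90%.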

[7] = target: Vascular endothelial growth factor receptor 3 (Homo sapiens) (UniProt P35916); assay: Inhibition of FLT4 at 1 uM
In short: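 Single-concentration screen on the Ambit KINOMEscan platform, run against a panel of 250–400 kinases. Per-kinase inhibition was also summarized as S(90), the fraction of kinases inhibited by more than 90%.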

[8] = target: Epidermal growth factor receptor (Homo sapiens) (UniProt P04626+P00533+Q15303+P21860); assay: Inhibition of EGFR E746-A750del mutant at 1 uM; format: protein assay; in short: as §1

Chain of Vascular endothelial growth factor receptor 3 (Homo sapiens) (P35916 whole entry): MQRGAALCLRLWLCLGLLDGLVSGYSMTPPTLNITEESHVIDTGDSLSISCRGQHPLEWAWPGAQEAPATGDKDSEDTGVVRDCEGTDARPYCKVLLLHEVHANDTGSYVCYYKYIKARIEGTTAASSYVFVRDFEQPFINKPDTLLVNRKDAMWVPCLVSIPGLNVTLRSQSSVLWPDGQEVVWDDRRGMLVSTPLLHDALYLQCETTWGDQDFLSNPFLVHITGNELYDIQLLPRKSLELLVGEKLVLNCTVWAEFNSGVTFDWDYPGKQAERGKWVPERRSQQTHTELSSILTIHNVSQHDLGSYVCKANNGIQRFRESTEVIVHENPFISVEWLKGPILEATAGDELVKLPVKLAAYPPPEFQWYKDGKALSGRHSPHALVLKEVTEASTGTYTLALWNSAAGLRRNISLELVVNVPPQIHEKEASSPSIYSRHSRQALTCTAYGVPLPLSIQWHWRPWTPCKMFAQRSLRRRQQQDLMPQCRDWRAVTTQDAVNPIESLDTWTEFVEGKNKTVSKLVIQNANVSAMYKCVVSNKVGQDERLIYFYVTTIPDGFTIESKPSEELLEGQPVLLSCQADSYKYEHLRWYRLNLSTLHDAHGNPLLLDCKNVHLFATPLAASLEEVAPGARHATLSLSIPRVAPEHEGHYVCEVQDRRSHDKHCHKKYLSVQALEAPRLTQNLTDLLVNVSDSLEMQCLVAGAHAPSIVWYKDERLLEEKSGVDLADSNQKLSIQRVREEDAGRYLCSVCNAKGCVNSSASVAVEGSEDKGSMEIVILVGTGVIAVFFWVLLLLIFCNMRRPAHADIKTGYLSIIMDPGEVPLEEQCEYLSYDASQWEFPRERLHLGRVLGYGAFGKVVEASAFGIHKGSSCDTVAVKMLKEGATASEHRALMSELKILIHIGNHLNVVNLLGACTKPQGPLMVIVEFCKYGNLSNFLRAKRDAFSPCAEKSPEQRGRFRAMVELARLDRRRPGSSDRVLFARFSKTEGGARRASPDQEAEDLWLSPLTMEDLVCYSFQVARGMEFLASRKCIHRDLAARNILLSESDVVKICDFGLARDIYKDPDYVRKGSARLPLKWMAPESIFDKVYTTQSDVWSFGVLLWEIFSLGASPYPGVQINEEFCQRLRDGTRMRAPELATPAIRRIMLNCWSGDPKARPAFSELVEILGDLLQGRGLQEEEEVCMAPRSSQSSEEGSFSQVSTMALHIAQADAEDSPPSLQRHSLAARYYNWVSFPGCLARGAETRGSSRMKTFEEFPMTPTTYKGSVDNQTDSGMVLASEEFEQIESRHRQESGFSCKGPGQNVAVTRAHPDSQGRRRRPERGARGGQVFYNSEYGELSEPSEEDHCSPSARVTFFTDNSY
Chain of Interferon-induced, double-stranded RNA-activated protein kinase (Homo sapiens) (P19525 whole entry): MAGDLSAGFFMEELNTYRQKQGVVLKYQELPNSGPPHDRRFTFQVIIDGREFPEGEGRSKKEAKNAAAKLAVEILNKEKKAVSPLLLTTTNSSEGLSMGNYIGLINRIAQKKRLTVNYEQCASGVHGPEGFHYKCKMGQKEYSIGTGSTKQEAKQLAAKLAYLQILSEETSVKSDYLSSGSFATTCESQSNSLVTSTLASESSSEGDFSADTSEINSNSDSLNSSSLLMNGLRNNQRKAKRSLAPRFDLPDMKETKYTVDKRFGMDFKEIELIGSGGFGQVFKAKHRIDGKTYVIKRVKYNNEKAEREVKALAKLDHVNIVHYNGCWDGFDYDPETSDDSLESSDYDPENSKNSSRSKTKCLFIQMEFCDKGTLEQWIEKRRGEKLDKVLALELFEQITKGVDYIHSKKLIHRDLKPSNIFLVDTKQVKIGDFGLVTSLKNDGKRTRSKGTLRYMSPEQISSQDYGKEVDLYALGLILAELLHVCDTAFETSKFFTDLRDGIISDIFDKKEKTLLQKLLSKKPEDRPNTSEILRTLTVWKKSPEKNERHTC
Chain of Focal adhesion kinase 1 (Homo sapiens) (Q05397 2-1052 limits assumed): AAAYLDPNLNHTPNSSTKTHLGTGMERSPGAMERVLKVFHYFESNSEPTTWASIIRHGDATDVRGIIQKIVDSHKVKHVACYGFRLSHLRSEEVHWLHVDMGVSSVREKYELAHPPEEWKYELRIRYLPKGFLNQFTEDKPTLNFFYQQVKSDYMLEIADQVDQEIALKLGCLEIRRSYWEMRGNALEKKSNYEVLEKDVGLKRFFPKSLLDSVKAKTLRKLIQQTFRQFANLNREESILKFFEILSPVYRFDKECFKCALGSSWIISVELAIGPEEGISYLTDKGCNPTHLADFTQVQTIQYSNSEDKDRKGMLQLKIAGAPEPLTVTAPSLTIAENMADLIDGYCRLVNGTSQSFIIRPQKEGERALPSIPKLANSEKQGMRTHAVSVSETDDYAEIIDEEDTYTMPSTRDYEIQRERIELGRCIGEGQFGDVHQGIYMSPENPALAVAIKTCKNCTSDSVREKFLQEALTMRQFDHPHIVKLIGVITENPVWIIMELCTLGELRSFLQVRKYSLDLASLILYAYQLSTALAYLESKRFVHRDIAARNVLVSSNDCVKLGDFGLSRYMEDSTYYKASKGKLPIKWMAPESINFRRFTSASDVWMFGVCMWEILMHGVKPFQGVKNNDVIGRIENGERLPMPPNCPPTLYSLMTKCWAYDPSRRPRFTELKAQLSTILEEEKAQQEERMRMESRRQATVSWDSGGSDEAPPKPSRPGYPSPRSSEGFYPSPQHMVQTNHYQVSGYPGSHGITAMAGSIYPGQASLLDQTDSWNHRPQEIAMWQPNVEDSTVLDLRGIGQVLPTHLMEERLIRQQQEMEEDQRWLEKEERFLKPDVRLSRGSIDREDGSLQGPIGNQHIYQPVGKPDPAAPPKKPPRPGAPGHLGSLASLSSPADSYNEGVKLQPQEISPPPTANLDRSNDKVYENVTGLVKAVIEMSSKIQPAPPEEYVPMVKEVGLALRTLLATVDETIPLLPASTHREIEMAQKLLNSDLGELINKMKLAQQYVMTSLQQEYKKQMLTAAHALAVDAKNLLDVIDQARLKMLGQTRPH
Chain of Phosphatidylinositol 4,5-bisphosphate 3-kinase catalytic subunit beta isoform (Homo sapiens) (P42338 whole entry, looked up, canonical isoform): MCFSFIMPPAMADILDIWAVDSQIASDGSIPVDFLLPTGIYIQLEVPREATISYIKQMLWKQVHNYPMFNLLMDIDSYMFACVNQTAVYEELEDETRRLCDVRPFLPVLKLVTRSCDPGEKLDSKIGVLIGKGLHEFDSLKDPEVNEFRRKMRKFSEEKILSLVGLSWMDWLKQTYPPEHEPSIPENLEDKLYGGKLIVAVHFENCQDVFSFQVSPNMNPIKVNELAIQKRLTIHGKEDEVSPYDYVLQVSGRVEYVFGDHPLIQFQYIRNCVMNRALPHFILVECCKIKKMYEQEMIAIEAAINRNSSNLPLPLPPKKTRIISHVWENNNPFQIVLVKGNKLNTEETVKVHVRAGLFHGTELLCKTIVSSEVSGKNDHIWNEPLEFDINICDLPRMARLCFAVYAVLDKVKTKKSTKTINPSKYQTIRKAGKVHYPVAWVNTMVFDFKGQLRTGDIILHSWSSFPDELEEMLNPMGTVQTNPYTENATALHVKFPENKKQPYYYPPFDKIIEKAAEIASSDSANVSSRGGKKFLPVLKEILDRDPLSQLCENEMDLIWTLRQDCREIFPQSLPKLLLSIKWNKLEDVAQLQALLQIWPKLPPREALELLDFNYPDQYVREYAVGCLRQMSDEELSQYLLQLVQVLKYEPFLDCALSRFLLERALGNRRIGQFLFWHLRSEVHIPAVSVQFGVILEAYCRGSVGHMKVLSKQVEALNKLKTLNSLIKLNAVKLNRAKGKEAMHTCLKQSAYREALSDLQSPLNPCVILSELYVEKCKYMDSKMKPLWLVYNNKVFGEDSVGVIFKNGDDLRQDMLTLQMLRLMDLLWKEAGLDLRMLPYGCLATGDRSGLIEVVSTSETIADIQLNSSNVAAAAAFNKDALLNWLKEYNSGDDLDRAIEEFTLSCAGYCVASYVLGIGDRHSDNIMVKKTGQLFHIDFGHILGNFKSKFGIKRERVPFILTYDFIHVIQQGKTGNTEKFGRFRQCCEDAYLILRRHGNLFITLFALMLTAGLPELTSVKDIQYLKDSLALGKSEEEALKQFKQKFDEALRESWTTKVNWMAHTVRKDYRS

| SMILES | inhibition [1] | inhibition [2] | inhibition [3] | inhibition [4] | inhibition [5] | inhibition [6] | inhibition [7] | inhibition [8] |
| --- | --- | --- | --- | --- | --- | --- | --- | --- |
| CN1CCN(c2ccc(-c3cnc4c(c3)N(Cc3cc(Cl)ccc3C(F)(F)F)CCN4)cn2)CC1 | 92% | < 50% | < 50% | < 50% | < 50% | 98% | < 50% | < 50% |
| CN1CCN(c2ccc(-c3cnc4c(c3)N(Cc3cc(F)ccc3F)CCN4)cn2)CC1 | 80% | < 50% | < 50% | < 50% | < 50% | 67.2% | < 50% | < 50% |
| CN1CCN(c2ccc(-c3cnc4c(c3)N(Cc3cc(Cl)ccc3Cl)CCN4)cn2)CC1 | 93% | < 50% | < 50% | < 50% | < 50% | 94% | < 50% | < 50% |
| CN1CCN(c2ccc(-c3cnc4c(c3)N(Cc3c(F)ccc(F)c3Cl)CCN4)cn2)CC1 | 70% | < 50% | < 50% | < 50% | < 50% | 83% | < 50% | < 50% |
| FC(F)(F)c1ccc(Cl)cc1CN1CCNc2ncc(-c3ccnc(N4CCNCC4)c3)cc21 | 98% | < 50% | < 50% | < 50% | < 50% | 100% | < 50% | < 50% |

Other lines, results leading:

| inhibition [1] | inhibition [2] | inhibition [3] | inhibition [4] | inhibition [5] | inhibition [6] | inhibition [7] | inhibition [8] | SMILES |
| --- | --- | --- | --- | --- | --- | --- | --- | --- |
| 93% | < 50% | < 50% | < 50% | < 50% | 100% | < 50% | < 50% | CC(=O)N1CCN(c2cc(-c3cnc4c(c3)N(Cc3cc(Cl)ccc3C(F)(F)F)CCN4)ccn2)CC1 |
| – | < 50% | – | – | < 50% | – | < 50% | < 50% | O=C(O)c1ccc(-c2cnc3c(c2)N(Cc2cc(Cl)ccc2C(F)(F)F)CCN3)cc1 |
| – | < 50% | – | – | < 50% | 84.4% | < 50% | < 50% | O=C(c1ccc(-c2cnc3c(c2)N(Cc2cc(Cl)ccc2C(F)(F)F)CCN3)cc1)N1CCCCC1 |
| – | < 50% | – | – | < 50% | 94% | < 50% | < 50% | COC1CCN(C(=O)c2ccc(-c3cnc4c(c3)N(Cc3cc(Cl)ccc3C(F)(F)F)CCN4)cc2)CC1 |
| – | < 50% | – | – | < 50% | 98.9% | 84.5% | < 50% | O=C(c1ccc(-c2cnc3c(c2)N(Cc2cc(Cl)ccc2C(F)(F)F)CCN3)cc1)N1CCC(N2CCCC2)CC1 |
